According to publication PMC12125705 (Journal of medicinal chemistry, 2017):
In brackets after ≈: the same amount, converted by molar mass. Each block holds one molecule with its values, some of them ahead of it.

Legend:
[1] = biological target: RNA topoisomerase activity of E. coli topoisomerase I (EcoTop1) (Escherichia coli, UniProt P06612); assay: RNA topoisomerase inhibition assay; assay type: biochemical; settings: 10 nM EcoTop1; for inhibitory effect on the RNA topoisomerase activity of EcoTop1: at concentrations up to 50 μM; for concentration at which RNA topoisomerase activity is inhibited: concentration-dependent, 2.5–40 μM tested; for effect on the RNA topoisomerase activity of EcoTop1: even at 80 μM concentrations
[2] = test system: human prostate cancer cell line DU-145; assay: Cytotoxicity; assay type: cell-based; settings: 48 h treatment, SRB
Outline: (§1)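 Cells grown per ATCC protocols, trypsin-EDTA harvested, trypan-blue counted, seeded at […] cells/well, and allowed to recover 24 h (37 °C, 5% CO2). They were then treated in triplicate at final 20, 10, 5, 2.5, 1.25, 0.625 and 0.0625 μM for 48 h. Fixed with cold TCA (16% final, 4 °C, 1 h), stained 15 min with SRB in 1% acetic acid, dye dissolved in 10 mM Tris base, A560 read. IC50 derived from absorbance; study done in duplicate.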

[3] = test system: Gram-positive bacterial strains; assay: MIC by microbroth dilution, summary over strains in text; assay type: cell-based; settings: Shigella flexneri, read-out: MIC values against most Gram-positive strains
S. aureus 29213 = settings: compounds 1–4 reproduced; ref [35]; cited from earlier work
S. aureus 33591 = settings: compounds 1–4 reproduced; ref [35]; cited from earlier work
E. faecalis 29212 = settings: compounds 1–4 reproduced; ref [35]; cited from earlier work
[4] = biological target: T1, human DNA topoisomerase I (Homo sapiens, UniProt P11387); settings: read-out: IC50 hTopoI, values reproduced, ref [35]; cited from earlier work
T1 sequence (P11387 1-765): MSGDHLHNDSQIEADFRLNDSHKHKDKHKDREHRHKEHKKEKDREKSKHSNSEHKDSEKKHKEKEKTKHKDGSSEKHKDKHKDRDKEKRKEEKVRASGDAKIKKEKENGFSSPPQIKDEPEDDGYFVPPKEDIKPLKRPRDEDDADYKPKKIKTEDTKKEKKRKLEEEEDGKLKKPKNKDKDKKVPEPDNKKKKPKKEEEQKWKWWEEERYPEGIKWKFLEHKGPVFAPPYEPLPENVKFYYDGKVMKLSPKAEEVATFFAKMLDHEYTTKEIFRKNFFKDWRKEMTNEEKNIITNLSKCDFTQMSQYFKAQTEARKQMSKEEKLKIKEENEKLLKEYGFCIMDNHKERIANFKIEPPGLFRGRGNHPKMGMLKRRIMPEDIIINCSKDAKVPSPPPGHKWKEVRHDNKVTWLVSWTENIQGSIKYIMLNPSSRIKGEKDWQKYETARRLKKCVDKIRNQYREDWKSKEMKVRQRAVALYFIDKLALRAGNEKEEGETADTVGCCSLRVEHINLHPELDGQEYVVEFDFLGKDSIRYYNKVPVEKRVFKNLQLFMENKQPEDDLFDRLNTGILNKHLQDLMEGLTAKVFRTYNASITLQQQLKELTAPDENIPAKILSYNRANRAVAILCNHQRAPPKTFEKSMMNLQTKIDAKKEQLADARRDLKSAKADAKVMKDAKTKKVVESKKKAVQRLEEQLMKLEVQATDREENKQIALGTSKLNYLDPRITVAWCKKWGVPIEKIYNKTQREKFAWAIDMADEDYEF

E. coli 25922 = settings: compounds 1–4 reproduced; ref [35]; cited from earlier work
E. coli K12 = settings: compounds 1–4 reproduced; ref [35]; cited from earlier work
Cytotoxicity [5] = assay type: cell-based, human; settings: human, DU-145 prostate cancer cells
Outline: as §1

A. baumanni 19606 = assay: MIC by microbroth dilution; assay type: cell-based, Acinetobacter baumanni; settings: Acinetobacter, 19606, 24 h, read-out: MIC A. baumanni 19606
Outline: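 CLSI microbroth dilution in Mueller-Hinton broth. Strains were grown at 37 °C with shaking to log phase, pelleted, and resuspended in 0.85% saline to OD625 0.1. Final inoculum 5 × 10^5 CFU/mL in 96-well plates, tested in triplicate, incubated 24 h at 37 °C. Growth was read as OD at 625 nm.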

Cytotoxicity [6] = assay type: cell-based; settings: human, PCS 201-010 normal dermal fibroblast cells
Outline: as §1

[7] = biological target: E. coli DNA topoisomerase I (Escherichia coli, UniProt P06612); assay type: biochemical; settings: at 50 μM
Sequence of E. coli DNA topoisomerase I (P06612 whole entry): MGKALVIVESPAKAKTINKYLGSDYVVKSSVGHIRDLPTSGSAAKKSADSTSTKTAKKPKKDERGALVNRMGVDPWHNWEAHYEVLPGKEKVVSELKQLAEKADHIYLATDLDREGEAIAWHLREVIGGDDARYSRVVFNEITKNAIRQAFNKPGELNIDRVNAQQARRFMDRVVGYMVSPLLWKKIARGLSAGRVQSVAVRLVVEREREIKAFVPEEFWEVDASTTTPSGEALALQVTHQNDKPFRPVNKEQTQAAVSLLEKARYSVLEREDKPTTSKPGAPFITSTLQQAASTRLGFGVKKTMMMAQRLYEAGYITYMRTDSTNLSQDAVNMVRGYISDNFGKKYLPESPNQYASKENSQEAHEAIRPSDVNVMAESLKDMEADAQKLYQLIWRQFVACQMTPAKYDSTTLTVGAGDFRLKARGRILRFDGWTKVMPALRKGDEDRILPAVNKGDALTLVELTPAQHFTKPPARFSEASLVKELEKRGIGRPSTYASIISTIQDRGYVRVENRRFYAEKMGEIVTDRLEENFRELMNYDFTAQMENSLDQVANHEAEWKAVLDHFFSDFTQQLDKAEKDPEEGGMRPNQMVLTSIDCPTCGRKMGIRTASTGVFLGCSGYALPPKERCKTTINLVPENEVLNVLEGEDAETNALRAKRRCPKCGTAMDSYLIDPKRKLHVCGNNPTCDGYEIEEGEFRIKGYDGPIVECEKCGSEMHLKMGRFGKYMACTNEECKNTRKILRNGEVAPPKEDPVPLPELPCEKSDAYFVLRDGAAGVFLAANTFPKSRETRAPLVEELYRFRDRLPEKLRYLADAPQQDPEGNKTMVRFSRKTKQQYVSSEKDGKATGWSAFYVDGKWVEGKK

Sequence of RNA topoisomerase activity of E. coli topoisomerase I (EcoTop1) (P06612 whole entry): as above

SMILES: C#CCOc1ccc(-c2nc3ccc(-c4nc5ccc(N6CCN(C)CC6)cc5[nH]4)cc3[nH]2)cc1 [Compound 1]
inhibitory effect on the RNA topoisomerase activity of EcoTop1 [1]: no discernible inhibitory effect | cytotoxicity to DU-145 compared with Hoechst 33258 [2]: more cytotoxic | MIC [3]: 0.3 to 4 µg/mL (≈ 0.649 to 8.65 µM) | MIC S. aureus 29213 (S. aureus 29213): 2 to 4 µg/mL | MIC S. aureus 33591 (S. aureus 33591): 2 to 4 µg/mL | MIC E. faecalis 29212 (E. faecalis 29212): 16 to 32 µg/mL

SMILES: C#CCCCCOc1ccc(-c2nc3ccc(-c4nc5ccc(N6CCN(C)CC6)cc5[nH]4)cc3[nH]2)cc1 [Compound 2]
inhibitory effect on the RNA topoisomerase activity of EcoTop1 [1]: no discernible inhibitory effect | cytotoxicity to DU-145 compared with Hoechst 33258 [2]: more cytotoxic | MIC [3]: 0.3 to 4 µg/mL (≈ 0.594 to 7.93 µM) | IC50 [4]: > 50 µM | MIC S. aureus 29213 (S. aureus 29213): 2 to 4 µg/mL | MIC S. aureus 33591 (S. aureus 33591): 2 to 4 µg/mL | MIC E. coli 25922 (E. coli 25922): 8 to 16 µg/mL | MIC E. coli K12 (E. coli K12): 8 to 16 µg/mL

SMILES: C#CCCCCCCCCCOc1ccc(-c2nc3ccc(-c4nc5ccc(N6CCN(C)CC6)cc5[nH]4)cc3[nH]2)cc1 [Compound 3]
concentration at which RNA topoisomerase activity is inhibited [1]: about 10 μM | IC50 at 48 h (Cytotoxicity [5]): > 10 µM | IC50 [4]: > 50 µM | MIC E. faecalis 29212 (E. faecalis 29212): 16 to 32 µg/mL | MIC E. coli K12 (E. coli K12): 8 to 16 µg/mL

SMILES: C#CCOCCCCOc1ccc(-c2nc3ccc(-c4nc5ccc(N6CCN(C)CC6)cc5[nH]4)cc3[nH]2)cc1 [Compound 4]
inhibitory effect on the RNA topoisomerase activity of EcoTop1 [1]: no discernible inhibitory effect | cytotoxicity to DU-145 compared with Hoechst 33258 [2]: more cytotoxic | MIC [3]: 0.3 to 4 µg/mL (≈ 0.561 to 7.48 µM) | IC50 [4]: > 50 µM | MIC S. aureus 29213 (S. aureus 29213): 2 to 4 µg/mL | MIC S. aureus 33591 (S. aureus 33591): 2 to 4 µg/mL | MIC E. coli 25922 (E. coli 25922): 8 to 16 µg/mL | MIC E. coli K12 (E. coli K12): 8 to 16 µg/mL

SMILES: C#CCOCCCCCCOc1ccc(-c2nc3ccc(-c4nc5ccc(N6CCN(C)CC6)cc5[nH]4)cc3[nH]2)cc1 [Compound 5, 6-(4-Methylpiperazin-1-yl)-2′-(4-(6-(prop-2-ynyloxy)-hexyloxy)phenyl)-1H,3′H-2,5′-bibenzo[d]imidazole]
inhibitory effect on the RNA topoisomerase activity of EcoTop1 [1]: no discernible inhibitory effect | MIC (A. baumanni 19606): > 32 µg/mL | cytotoxicity to DU-145 compared with Hoechst 33258 [2]: more cytotoxic

SMILES: C#CCOCCCCCCCCOc1ccc(-c2nc3ccc(-c4nc5ccc(N6CCN(C)CC6)cc5[nH]4)cc3[nH]2)cc1 [Compound 6, 6-(4-Methylpiperazin-1-yl)-2′-(4-(8-(prop-2-ynyloxy)octyloxy)phenyl)-1H,3′H-2,5′-bibenzo[d]imidazole]
concentration at which RNA topoisomerase activity is inhibited [1]: about 10 μM | cytotoxicity to DU-145 compared with Hoechst 33258 [2]: more cytotoxic

SMILES: C#CCOCCCCCCCCCCOc1ccc(-c2nc3ccc(-c4nc5ccc(N6CCN(C)CC6)cc5[nH]4)cc3[nH]2)cc1 [Compound 7, 6-(4-Methylpiperazin-1-yl)-2′-(4-(10-(prop-2-ynyloxy)decyloxy)phenyl)-1H,3′H-2,5′-bibenzo[d]imidazole]
concentration at which RNA topoisomerase activity is inhibited [1]: about 10 μM | MIC (A. baumanni 19606): > 32 µg/mL | IC50 at 48 h (Cytotoxicity [5]): > 10 µM

SMILES: C#CCOCCCCCCCCCCCCOc1ccc(-c2nc3ccc(-c4nc5ccc(N6CCN(C)CC6)cc5[nH]4)cc3[nH]2)cc1 [Compound 8, 6-(4-Methylpiperazin-1-yl)-2′-(4-(12-(prop-2-ynyloxy)dodecyloxy)phenyl)-1H,3′H-2,5′-bibenzo[d]imidazole]
concentration at which RNA topoisomerase activity is inhibited [1]: about 10 μM | IC50 at 48 h (Cytotoxicity [5]): > 10 µM | IC50 at 48 h (Cytotoxicity [6]): > 10 µM

SMILES: C#CCOCCOCCOCCOCCOCCOCCOc1ccc(-c2nc3ccc(-c4nc5ccc(N6CCN(C)CC6)cc5[nH]4)cc3[nH]2)cc1 [Compound 9, 2′-(4-(3,6,9,12,15,18-Hexaoxahenicos-20-ynyloxy)phenyl)-6-(4-methylpiperazin-1-yl)-1H,3′H-2,5′-bibenzo[d]imidazole]
inhibition of the activity of E. coli DNA topoisomerase I [7]: did not significantly inhibit | inhibitory effect on the RNA topoisomerase activity of EcoTop1 [1]: no discernible inhibitory effect | MIC (A. baumanni 19606): > 32 µg/mL | IC50 at 48 h (Cytotoxicity [5]): > 10 µM

MIC (A. baumanni 19606): 16 to 32 µg/mL (≈ 76.1 to 152 µM)
SMILES: Oc1ccc(-c2nc3ccccc3[nH]2)cc1 [Compound 13, 4-(1H-Benzo[d]imidazol-2-yl)phenol]

MIC (A. baumanni 19606): > 32 µg/mL
SMILES: CN1CCN(c2ccc3nc(-c4ccc(OCCCNC(=O)OC(C)(C)C)cc4)[nH]c3c2)CC1 [Compound 15, tert-Butyl 3-(4-(6-(4-Methylpiperazin-1-yl)-1H-benzo[d]imidazol-2-yl)phenoxy)propylcarbamate]

MIC (A. baumanni 19606): > 32 µg/mL
SMILES: CN1CCN(c2ccc3nc(-c4ccc(OCc5cn(CCN=[N+]=[N-])nn5)cc4)[nH]c3c2)CC1 [Compound 19, 2-(4-((1-(2-Azidoethyl)-1H-1,2,3-triazol-4-yl)methoxy)-phenyl)-6-(4-methylpiperazin-1-yl)-1H-benzo[d]imidazole]

SMILES: CN1CCN(c2ccc3nc(-c4ccc(OCc5cn(CCCCN=[N+]=[N-])nn5)cc4)[nH]c3c2)CC1 [Compound 20]
inhibitory effect on the RNA topoisomerase activity of EcoTop1 [1]: no discernible inhibitory effect

MIC (A. baumanni 19606): > 32 µg/mL
SMILES: C#Cc1ccc(-c2cn(CCOc3ccc(-c4nc5ccc(N6CCN(C)CC6)cc5[nH]4)cc3)nn2)cc1 [Compound 21, 2-(4-(2-(4-(4-Ethynylphenyl)-1H-1,2,3-triazol-1-yl)ethoxy)-phenyl)-6-(4-methylpiperazin-1-yl)-1H-benzo[d]imidazole]

SMILES: CN1CCN(c2ccc3nc(-c4ccc5nc(-c6ccc(O)cc6)[nH]c5c4)[nH]c3c2)CC1.Cl.Cl.Cl [Hoechst 33258, reference compound]
IC50 at 48 h (Cytotoxicity [5]): > 10 µM | MIC [3]: 0.3 to 4 µg/mL

SMILES: CCOc1ccc(-c2nc3cc(-c4nc5cc(N6CCN(C)CC6)ccc5[nH]4)ccc3[nH]2)cc1 [Hoechst 33342, reference compound]
effect on the RNA topoisomerase activity of EcoTop1 [1]: do not have any effect | MIC [3]: 0.3 to 4 µg/mL (≈ 0.663 to 8.84 µM)

SMILES: CCOc1ccc2nc3cc(N)ccc3c(N)c2c1 [ethacridine, reference compound]
effect on the RNA topoisomerase activity of EcoTop1 [1]: do not have any effect
